Reference: ChEMBL document CHEMBL1139367, “A novel histone acetyltransferase inhibitor modulating Gcn5 network: cyclopentylidene-[4-(4'-chlorophenyl)thiazol-2-yl)hydrazone” (2009)
Activity calls are given as the source filed them. The rule behind the calls is not given here.

Columns and labels:
[1] = molecular target: Histone acetyltransferase KAT2A (Homo sapiens) (UniProt Q92830); test: Inhibition of human recombinant Gcn5 assessed as reduction in acetylated histone H3 level at 0.2 mM by Western blot analysis in presence of histone H3
Outline: (§1)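 Tube reaction of human recombinant Gcn5 (50 ng) with 1 mM acetyl-CoA and histone H3 (100 or 200 ng). Buffer: 50 mM Tris-HCl pH 8.0, 0.1 mM EDTA, 50 mM KCl, 1 mM DTT, 5% glycerol. Incubated 1 h at 28 °C with or without compound, then 15% SDS-PAGE and blotting. Blots were probed serially with anti-acetyl-lysine and anti-acetyl-H3 antibodies.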

[2] = molecular target: Histone acetyltransferase KAT2A (Homo sapiens) (UniProt Q92830); test: Inhibition of human recombinant Gcn5 assessed as reduction in acetylated histone H3 level at 0.2 mM by Western blot analysis; outline: as §1
Saccharomyces cerevisiae [3] = test: Inhibition of histone H3 acetylation at H3-AcK14 site in wild type Saccharomyces cerevisiae S288C at 0.8 mM after 24 hrs at 28 degC by hybridization assay; format: functional, organism-based
Outline: (§2)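 Wild-type S288c yeast grown 24 h at 28 °C in YEPD with 1% DMSO, with or without compound added to the medium. Bulk proteins were extracted by an alkaline protocol, run on 15% SDS-PAGE and blotted. Blots were probed for acetylated H3, H4 and H3-K14Ac, with ECL detection. Signals were normalized to Ada2p and quantified densitometrically.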

Saccharomyces cerevisiae [4] = test: Growth inhibition of Saccharomyces cerevisiae SB0-deltabr mutant at 0.2 to 1 mM after 48 hrs at 28 degC by growth spot assay; format: functional, organism-based
Outline: (§3)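 Exponentially growing yeast cells at 0.2 OD/mL were serially diluted 1/5. They were spotted on solid YEPD (2% agar) containing 1% DMSO, with compound added from a 100 mM DMSO stock at increasing concentrations. Plates were incubated at 28 °C. Each mutant was compared with its isogenic wild type (S288c, YMK986 or SB819).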

Saccharomyces cerevisiae [5] = test: Reduction of global histone H4 acetylation in wild type Saccharomyces cerevisiae S288C at 0.8 mM after 24 hrs at 28 degC by hybridization assay; format: functional, organism-based; outline: as §2
[6] = molecular target: Histone acetyltransferase KAT2A (Homo sapiens) (UniProt Q92830); test: Inhibition of human recombinant Gcn5 assessed as reduction in acetylated histone H3 level at 0.8 mM by Western blot analysis in presence of 200 ng histone H3; outline: as §1
Saccharomyces cerevisiae [7] = test: Decrease in global histone H3 acetylation in wild type Saccharomyces cerevisiae S288C at 0.8 mM after 24 hrs at 28 degC by hybridization assay; format: functional; design: scale not given: the % may be the effect or the level left; outline: as §2
Saccharomyces cerevisiae [8] = test: Growth inhibition of Saccharomyces cerevisiae gcn5E173H mutant at 0.2 to 1 mM after 48 hrs at 28 degC by growth spot assay; format: functional, organism-based; outline: as §3
Saccharomyces cerevisiae [9] = test: Inhibition of global histone H3 acetylation in Saccharomyces cerevisiae gcn5delta mutant at 0.8 mM after 24 hrs at 28 degC by hybridization assay; format: functional, organism-based
[10] = molecular target: Histone acetyltransferase KAT2A (Homo sapiens) (UniProt Q92830); test: Inhibition of human recombinant Gcn5 assessed as reduction in acetylated histone H3 level at 0.8 mM by Western blot analysis; outline: as §1
Saccharomyces cerevisiae [11] = test: Growth inhibition of Saccharomyces cerevisiae gcn5delta mutant at 0.2 to 1 mM after 48 hrs at 28 degC by growth spot assay; format: functional, organism-based; outline: as §3
Saccharomyces cerevisiae [12] = test: Growth inhibition of wild type wild type Saccharomyces cerevisiae SB819 at 0.2 to 1 mM after 48 hrs at 28 degC by growth spot assay; format: functional, organism-based; outline: as §3
Saccharomyces cerevisiae [13] = test: Inhibition of histone H3 acetylation at H3-AcK14 site in Saccharomyces cerevisiae gcn5delta mutant at 0.8 mM after 24 hrs at 28 degC by hybridization assay; format: functional, organism-based
[14] = molecular target: Histone acetyltransferase KAT2A (Homo sapiens) (UniProt Q92830); test: Inhibition of human recombinant Gcn5 assessed as reduction in acetylated histone H3 level at 0.8 mM by Western blot analysis in presence of increased concentration of acetyl-CoA

Chain of Histone acetyltransferase KAT2A (Homo sapiens) (Q92830 2-837 limits assumed): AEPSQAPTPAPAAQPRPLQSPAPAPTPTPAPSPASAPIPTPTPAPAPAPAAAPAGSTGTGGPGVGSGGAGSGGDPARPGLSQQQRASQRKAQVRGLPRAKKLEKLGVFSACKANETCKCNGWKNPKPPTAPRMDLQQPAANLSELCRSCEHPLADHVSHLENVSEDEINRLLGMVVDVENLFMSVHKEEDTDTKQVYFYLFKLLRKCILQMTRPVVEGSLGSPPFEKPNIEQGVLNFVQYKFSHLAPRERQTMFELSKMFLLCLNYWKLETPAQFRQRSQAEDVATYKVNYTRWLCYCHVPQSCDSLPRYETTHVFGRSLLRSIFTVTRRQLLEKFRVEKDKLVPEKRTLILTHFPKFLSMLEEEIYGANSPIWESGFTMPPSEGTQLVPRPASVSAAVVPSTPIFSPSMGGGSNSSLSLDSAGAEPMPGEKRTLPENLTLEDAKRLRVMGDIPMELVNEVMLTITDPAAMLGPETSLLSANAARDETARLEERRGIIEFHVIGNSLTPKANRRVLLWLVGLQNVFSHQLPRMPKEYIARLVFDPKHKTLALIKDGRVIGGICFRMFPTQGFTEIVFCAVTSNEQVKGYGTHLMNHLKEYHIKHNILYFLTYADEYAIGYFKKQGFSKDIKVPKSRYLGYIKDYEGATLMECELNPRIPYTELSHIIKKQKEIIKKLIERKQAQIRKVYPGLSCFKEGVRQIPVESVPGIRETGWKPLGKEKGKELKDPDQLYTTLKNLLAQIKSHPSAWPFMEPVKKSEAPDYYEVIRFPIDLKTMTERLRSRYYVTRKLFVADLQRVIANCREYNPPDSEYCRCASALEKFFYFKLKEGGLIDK

Structure (SMILES)	Activity [1]	Activity [2]	Activity (Saccharomyces cerevisiae [3])	Activity (Saccharomyces cerevisiae [4])	Activity (Saccharomyces cerevisiae [5])	Activity [6]	Activity (Saccharomyces cerevisiae [7]) [%]	Activity (Saccharomyces cerevisiae [8])	Activity (Saccharomyces cerevisiae [9])	Activity [10]	Activity (Saccharomyces cerevisiae [11])	Activity (Saccharomyces cerevisiae [12])	Activity (Saccharomyces cerevisiae [13])	Activity [14]
C=CC/C=C\C/C=C\CCCCCCCc1cccc(O)c1C(=O)O	Active	Active												
Clc1ccc(-c2csc(NN=C3CCCC3)n2)cc1			Active	inactive	inactive	inactive	30	Active	Active	Active	Active	inactive	Active	Active
